# Measurements published in ChEMBL document CHEMBL5058577, “EUbOPEN Chemogenomics Library 2 (Multiplex)” (2022).
# Test system: HEK-293T
# Assay: Multiplex assay against HEK293T
# Type: toxicity, cell-based
# Conditions: human
# Summary of the method: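 On a CQ1 microscope at 37°C and 5% CO2, live cells were imaged after compound addition. They had been stained at seeding with Hoechst33342, BioTracker Green Microtubule Cytoskeleton Dye, MitoTracker Red and Annexin V Alexa Fluor 680. CellPathfinder machine-learning gating assigned cells to Hoechst high-intensity objects or normal cells, normal cells to healthy, pyknosed or fragmented nuclei, and pyknosed cells to mitotic or apoptotic. Tubulin, mitochondrial-mass and membrane-permeability phenotypes are per cents of healthy-nucleus cells.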
# [1] = 12 h, 1 µM, compound concentration 1 uM, replicate 1
# [2] = 12 h, 1 µM, compound concentration 1 uM, replicate 2
# [3] = 12 h, 10 µM, compound concentration 10 uM, replicate 1
# [4] = 12 h, 10 µM, compound concentration 10 uM, replicate 2
# [5] = 24 h, 1 µM, compound concentration 1 uM, replicate 1
# [6] = 24 h, 1 µM, compound concentration 1 uM, replicate 2
# [7] = 24 h, 10 µM, compound concentration 10 uM, replicate 1
# [8] = 24 h, 10 µM, compound concentration 10 uM, replicate 2
# [9] = 48 h, 1 µM, compound concentration 1 uM, replicate 1
# [10] = 48 h, 1 µM, compound concentration 1 uM, replicate 2
# [11] = 48 h, 10 µM, compound concentration 10 uM, replicate 1
# [12] = 48 h, 10 µM, compound concentration 10 uM, replicate 2
compound,measurement,setting,value
CCC(=O)OCC(=O)[C@@]1(OC(=O)CC)[C@@H](C)C[C@H]2[C@@H]3CCC4=CC(=O)C=C[C@]4(C)[C@@]3(Cl)[C@@H](O)C[C@@]21C [BECLOMETHASONE DIPROPIONATE],Population Apoptotic (%),[1],43%
same,Population Fragmented Nuclei (%),[1],8%
same,Population Healthy Nuclei (%),[1],75%
same,Population Hoechst High Intensity Objects (%),[1],7%
same,Population Membrane Permeable-Phenotype (%),[1],0%
same,Population Mitochondria Different-Phenotype (%),[1],60%
same,Population Mitotic Cells (%),[1],56%
same,Population Normal (%),[1],92%
same,Population Pyknosed Nuclei (%),[1],15%
same,Population Tubulin-Different-Phenotype (%),[1],48%
same,Total Cell Count,[1],388
same,Population Apoptotic (%),[2],47%
same,Population Fragmented Nuclei (%),[2],5%
same,Population Healthy Nuclei (%),[2],74%
same,Population Hoechst High Intensity Objects (%),[2],4%
same,Population Mitochondria Different-Phenotype (%),[2],75%
same,Population Mitotic Cells (%),[2],52%
same,Population Normal (%),[2],95%
same,Population Pyknosed Nuclei (%),[2],19%
same,Population Tubulin-Different-Phenotype (%),[2],42%
same,Total Cell Count,[2],356
same,Population Apoptotic (%),[3],60%
same,Population Fragmented Nuclei (%),[3],8%
same,Population Healthy Nuclei (%),[3],66%
same,Population Hoechst High Intensity Objects (%),[3],14%
same,Population Membrane Permeable-Phenotype (%),[3],0%
same,Population Mitochondria Different-Phenotype (%),[3],87%
same,Population Mitotic Cells (%),[3],39%
same,Population Normal (%),[3],85%
same,Population Pyknosed Nuclei (%),[3],25%
same,Population Tubulin-Different-Phenotype (%),[3],65%
same,Total Cell Count,[3],236
same,Population Apoptotic (%),[4],68%
same,Population Fragmented Nuclei (%),[4],6%
same,Population Hoechst High Intensity Objects (%),[4],16%
same,Population Mitochondria Different-Phenotype (%),[4],93%
same,Population Mitotic Cells (%),[4],31%
same,Population Normal (%),[4],83%
same,Population Pyknosed Nuclei (%),[4],27%
same,Population Tubulin-Different-Phenotype (%),[4],35%
same,Total Cell Count,[4],252
same,Population Apoptotic (%),[5],32%
same,Population Fragmented Nuclei (%),[5],7%
same,Population Healthy Nuclei (%),[5],81%
same,Population Hoechst High Intensity Objects (%),[5],4%
same,Population Membrane Permeable-Phenotype (%),[5],0%
same,Population Mitochondria Different-Phenotype (%),[5],40%
same,Population Mitotic Cells (%),[5],67%
same,Population Normal (%),[5],95%
same,Population Pyknosed Nuclei (%),[5],11%
same,Population Tubulin-Different-Phenotype (%),[5],31%
same,Total Cell Count,[5],507
same,Population Apoptotic (%),[6],43%
same,Population Hoechst High Intensity Objects (%),[6],5%
same,Population Mitochondria Different-Phenotype (%),[6],52%
same,Population Mitotic Cells (%),[6],56%
same,Population Normal (%),[6],94%
same,Population Tubulin-Different-Phenotype (%),[6],18%
same,Total Cell Count,[6],446
same,Population Apoptotic (%),[7],56%
same,Population Fragmented Nuclei (%),[7],13%
same,Population Healthy Nuclei (%),[7],65%
same,Population Hoechst High Intensity Objects (%),[7],11%
same,Population Membrane Permeable-Phenotype (%),[7],0%
same,Population Mitochondria Different-Phenotype (%),[7],89%
same,Population Mitotic Cells (%),[7],44%
same,Population Normal (%),[7],88%
same,Population Pyknosed Nuclei (%),[7],21%
same,Population Tubulin-Different-Phenotype (%),[7],73%
same,Total Cell Count,[7],270
same,Population Apoptotic (%),[8],62%
same,Population Fragmented Nuclei (%),[8],5%
same,Population Healthy Nuclei (%),[8],71%
same,Population Hoechst High Intensity Objects (%),[8],9%
same,Population Mitochondria Different-Phenotype (%),[8],97%
same,Population Mitotic Cells (%),[8],37%
same,Population Normal (%),[8],90%
same,Population Pyknosed Nuclei (%),[8],23%
same,Population Tubulin-Different-Phenotype (%),[8],43%
same,Total Cell Count,[8],243
same,Population Apoptotic (%),[9],30%
same,Population Fragmented Nuclei (%),[9],11%
same,Population Healthy Nuclei (%),[9],78%
same,Population Hoechst High Intensity Objects (%),[9],4%
same,Population Membrane Permeable-Phenotype (%),[9],0%
same,Population Mitochondria Different-Phenotype (%),[9],28%
same,Population Mitotic Cells (%),[9],69%
same,Population Normal (%),[9],95%
same,Population Pyknosed Nuclei (%),[9],9%
same,Population Tubulin-Different-Phenotype (%),[9],18%
same,Total Cell Count,[9],742
same,Population Apoptotic (%),[10],31%
same,Population Fragmented Nuclei (%),[10],12%
same,Population Healthy Nuclei (%),[10],79%
same,Population Hoechst High Intensity Objects (%),[10],3%
same,Population Mitochondria Different-Phenotype (%),[10],32%
same,Population Mitotic Cells (%),[10],68%
same,Population Normal (%),[10],96%
same,Population Pyknosed Nuclei (%),[10],8%
same,Population Tubulin-Different-Phenotype (%),[10],17%
same,Total Cell Count,[10],655
same,Population Apoptotic (%),[11],67%
same,Population Fragmented Nuclei (%),[11],14%
same,Population Healthy Nuclei (%),[11],72%
same,Population Hoechst High Intensity Objects (%),[11],5%
same,Population Membrane Permeable-Phenotype (%),[11],0%
same,Population Mitochondria Different-Phenotype (%),[11],72%
same,Population Mitotic Cells (%),[11],32%
same,Population Normal (%),[11],94%
same,Population Pyknosed Nuclei (%),[11],13%
same,Population Tubulin-Different-Phenotype (%),[11],43%
same,Total Cell Count,[11],347
same,Population Apoptotic (%),[12],65%
same,Population Fragmented Nuclei (%),[12],12%
same,Population Mitochondria Different-Phenotype (%),[12],90%
same,Population Mitotic Cells (%),[12],34%
same,Population Pyknosed Nuclei (%),[12],15%
same,Population Tubulin-Different-Phenotype (%),[12],62%
same,Total Cell Count,[12],283
CN1CCN(c2ccc(Nc3c4ccccc4nc4ccccc34)cc2)CC1.Cl.Cl.O,Population Apoptotic (%),[1],42%
same,Population Fragmented Nuclei (%),[1],7%
same,Population Healthy Nuclei (%),[1],81%
same,Population Hoechst High Intensity Objects (%),[1],3%
same,Population Membrane Permeable-Phenotype (%),[1],0%
same,Population Mitochondria Different-Phenotype (%),[1],50%
same,Population Mitotic Cells (%),[1],57%
same,Population Normal (%),[1],96%
same,Population Pyknosed Nuclei (%),[1],11%
same,Population Tubulin-Different-Phenotype (%),[1],28%
same,Total Cell Count,[1],411
same,Population Apoptotic (%),[2],55%
same,Population Fragmented Nuclei (%),[2],4%
same,Population Healthy Nuclei (%),[2],90%
same,Population Hoechst High Intensity Objects (%),[2],1%
same,Population Mitochondria Different-Phenotype (%),[2],59%
same,Population Mitotic Cells (%),[2],45%
same,Population Normal (%),[2],98%
same,Population Pyknosed Nuclei (%),[2],5%
same,Population Tubulin-Different-Phenotype (%),[2],20%
same,Total Cell Count,[2],364
same,Population Apoptotic (%),[3],100%
same,Population Fragmented Nuclei (%),[3],24%
same,Population Healthy Nuclei (%),[3],74%
same,Population Hoechst High Intensity Objects (%),[3],1%
same,Population Membrane Permeable-Phenotype (%),[3],0%
same,Population Mitochondria Different-Phenotype (%),[3],99%
same,Population Mitotic Cells (%),[3],0%
same,Population Normal (%),[3],98%
same,Population Pyknosed Nuclei (%),[3],1%
same,Population Tubulin-Different-Phenotype (%),[3],97%
same,Total Cell Count,[3],234
same,Population Fragmented Nuclei (%),[4],40%
same,Population Healthy Nuclei (%),[4],58%
same,Population Hoechst High Intensity Objects (%),[4],0%
same,Population Mitochondria Different-Phenotype (%),[4],100%
same,Population Normal (%),[4],99%
same,Population Tubulin-Different-Phenotype (%),[4],92%
same,Total Cell Count,[4],194
same,Population Apoptotic (%),[5],42%
same,Population Fragmented Nuclei (%),[5],9%
same,Population Healthy Nuclei (%),[5],84%
same,Population Hoechst High Intensity Objects (%),[5],2%
same,Population Membrane Permeable-Phenotype (%),[5],0%
same,Population Mitochondria Different-Phenotype (%),[5],40%
same,Population Mitotic Cells (%),[5],57%
same,Population Normal (%),[5],97%
same,Population Pyknosed Nuclei (%),[5],5%
same,Population Tubulin-Different-Phenotype (%),[5],14%
same,Total Cell Count,[5],455
same,Population Apoptotic (%),[6],46%
same,Population Healthy Nuclei (%),[6],86%
same,Population Hoechst High Intensity Objects (%),[6],0%
same,Population Mitochondria Different-Phenotype (%),[6],44%
same,Population Mitotic Cells (%),[6],53%
same,Population Normal (%),[6],99%
same,Population Pyknosed Nuclei (%),[6],4%
same,Population Tubulin-Different-Phenotype (%),[6],12%
same,Total Cell Count,[6],362
same,Population Apoptotic (%),[7],100%
same,Population Fragmented Nuclei (%),[7],28%
same,Population Healthy Nuclei (%),[7],69%
same,Population Hoechst High Intensity Objects (%),[7],2%
same,Population Membrane Permeable-Phenotype (%),[7],0%
same,Population Mitochondria Different-Phenotype (%),[7],100%
same,Population Mitotic Cells (%),[7],0%
same,Population Normal (%),[7],97%
same,Population Pyknosed Nuclei (%),[7],2%
same,Population Tubulin-Different-Phenotype (%),[7],92%
same,Total Cell Count,[7],247
same,Population Fragmented Nuclei (%),[8],45%
same,Population Healthy Nuclei (%),[8],53%
same,Population Hoechst High Intensity Objects (%),[8],0%
same,Population Normal (%),[8],99%
same,Population Pyknosed Nuclei (%),[8],0%
same,Population Tubulin-Different-Phenotype (%),[8],91%
same,Total Cell Count,[8],206
same,Population Apoptotic (%),[9],45%
same,Population Fragmented Nuclei (%),[9],11%
same,Population Healthy Nuclei (%),[9],82%
same,Population Hoechst High Intensity Objects (%),[9],3%
same,Population Membrane Permeable-Phenotype (%),[9],0%
same,Population Mitochondria Different-Phenotype (%),[9],30%
same,Population Mitotic Cells (%),[9],54%
same,Population Normal (%),[9],96%
same,Population Pyknosed Nuclei (%),[9],6%
same,Population Tubulin-Different-Phenotype (%),[9],16%
same,Total Cell Count,[9],581
same,Population Apoptotic (%),[10],60%
same,Population Fragmented Nuclei (%),[10],10%
same,Population Healthy Nuclei (%),[10],85%
same,Population Hoechst High Intensity Objects (%),[10],1%
same,Population Mitochondria Different-Phenotype (%),[10],36%
same,Population Mitotic Cells (%),[10],40%
same,Population Normal (%),[10],98%
same,Population Pyknosed Nuclei (%),[10],3%
same,Population Tubulin-Different-Phenotype (%),[10],12%
same,Total Cell Count,[10],411
same,Population Apoptotic (%),[11],100%
same,Population Fragmented Nuclei (%),[11],34%
same,Population Healthy Nuclei (%),[11],56%
same,Population Hoechst High Intensity Objects (%),[11],11%
same,Population Membrane Permeable-Phenotype (%),[11],0%
same,Population Mitochondria Different-Phenotype (%),[11],100%
same,Population Mitotic Cells (%),[11],0%
same,Population Normal (%),[11],88%
same,Population Pyknosed Nuclei (%),[11],9%
same,Population Tubulin-Different-Phenotype (%),[11],88%
same,Total Cell Count,[11],318
same,Population Apoptotic (%),[12],66%
same,Population Fragmented Nuclei (%),[12],52%
same,Population Healthy Nuclei (%),[12],46%
same,Population Hoechst High Intensity Objects (%),[12],5%
same,Population Mitochondria Different-Phenotype (%),[12],99%
same,Population Mitotic Cells (%),[12],33%
same,Population Normal (%),[12],94%
same,Population Pyknosed Nuclei (%),[12],1%
same,Population Tubulin-Different-Phenotype (%),[12],89%
same,Total Cell Count,[12],272
